Measurements reported in ChEMBL document CHEMBL4477209, “Indole-2-carboxamide-based MmpL3 Inhibitors Show Exceptional Antitubercular Activity in an Animal Model of Tuberculosis Infection” (J Med Chem, 2016).
≈ marks a conversion by molar mass, not a printed value. Calls of active or inactive are those of the source. The rule behind the calls is not given here.

Columns and labels:
[1] = system: Mycobacterium tuberculosis H37Rv; assay: Inhibition of MmpL3 in clinical isolates of drug sensitive Mycobacterium tuberculosis H37Rv after 7 to 14 days by alamar blue assay
[2] = system: Mycobacterium tuberculosis; assay: Inhibition of MmpL3 in clinical isolates of drug sensitive Mycobacterium tuberculosis V4207 after 7 to 14 days by alamar blue assay
Vero = assay: Cytotoxicity against african green monkey Vero cells; format: cell-based; settings: Chlorocebus sabaeus
[3] = Stability in mouse hepatocytes assessed as compound remaining at 1 uM after 2 hrs; format: ADME, cell-based, Hepatocyte; settings: read-out: Stability
How it was run: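 Hepatocytes from human, mouse, rat or dog incubated with 1 μM starting concentration for 2 h; percent of parent compound remaining.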

Cytochrome P450 2C9 = Cytochrome P450 2C9 (Homo sapiens, UniProt P11712); assay: Inhibition of CYP2C9 (unknown origin); format: ADME
Chain of Cytochrome P450 2C9 (P11712 whole entry): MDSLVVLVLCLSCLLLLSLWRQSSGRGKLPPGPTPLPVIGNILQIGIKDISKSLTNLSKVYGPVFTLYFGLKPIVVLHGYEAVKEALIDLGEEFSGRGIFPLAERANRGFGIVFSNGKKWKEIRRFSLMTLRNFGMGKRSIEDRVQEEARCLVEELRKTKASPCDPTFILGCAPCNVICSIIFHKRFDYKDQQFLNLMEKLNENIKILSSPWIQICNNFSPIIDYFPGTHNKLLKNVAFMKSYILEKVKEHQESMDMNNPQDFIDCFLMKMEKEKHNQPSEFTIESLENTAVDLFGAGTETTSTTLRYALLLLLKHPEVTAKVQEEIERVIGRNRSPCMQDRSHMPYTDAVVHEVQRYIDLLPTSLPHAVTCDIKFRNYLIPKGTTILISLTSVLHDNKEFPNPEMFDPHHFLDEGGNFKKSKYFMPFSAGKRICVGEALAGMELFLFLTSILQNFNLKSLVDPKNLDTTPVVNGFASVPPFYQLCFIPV

[4] = Tmax in BALB/c mouse lung at 100 mg/kg administered via oral gavage after 0.25 to 24 hrs by LC-MS analysis; format: ADME, organism-based
How it was run: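 Female BALB/c mice (20 g) got a single 100 mg/kg oral gavage dose. Three animals were sacrificed per time point at 0, 0.25, 0.5, 1, 2, 4, 8 and 24 h. Cardiac blood was spun at 12 000g, 4 °C for plasma. Lungs were bead-beaten in water and the supernatant taken. Both matrices were quantified by LC-MS/MS with an indole-2-carboxamide internal standard. Parameters came from noncompartmental analysis.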

[5] = Cmax in BALB/c mouse plasma at 100 mg/kg administered via oral gavage after 0.25 to 24 hrs by LC-MS analysis; format: ADME, organism-based; design: dose 100 mg/kg, route oral
How it was run: (§1)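 Female BALB/c mice (20 g), single oral gavage dose of 100 mg/kg. Cardiac blood and lungs taken at 0, 0.25, 0.5, 1, 2, 4, 8 and 24 h (n = 3 per time point). Plasma separated by centrifugation; lungs bead-beaten in water and supernatant recovered. Drug quantified by LC-MS/MS against an indole-2-carboxamide internal standard. Parameters derived by noncompartmental analysis.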

[6] = Cmax in BALB/c mouse lung at 100 mg/kg administered via oral gavage after 0.25 to 24 hrs by LC-MS analysis; format: ADME, organism-based; design: dose 100 mg/kg, route oral; how it was run: as §1
[7] = AUClast in BALB/c mouse lung at 100 mg/kg administered via oral gavage after 0.25 to 24 hrs by LC-MS analysis; format: ADME, organism-based; settings: in vivo; how it was run: as §1
[8] = AUMClast in BALB/c mouse plasma at 100 mg/kg administered via oral gavage after 0.25 to 24 hrs by LC-MS analysis; format: ADME, organism-based; settings: in vivo; how it was run: as §1
[9] = AUMClast in BALB/c mouse lung at 100 mg/kg administered via oral gavage after 0.25 to 24 hrs by LC-MS analysis; format: ADME, organism-based; settings: in vivo; how it was run: as §1
[10] = system: Mycobacterium tuberculosis; assay: Antimycobacterial activity against Mycobacterium tuberculosis H37Rv infected in BALB/c mouse model assessed as reduction in CFU counts in lung at 100 mg/kg administered daily via oral gavage for 5 days per week measured after 14 days post dosage relative to control; format: functional
How it was run: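 Female BALB/c mice, 4-6 weeks old, aerosol-infected with H37Rv (about 10^3 CFU); five mice taken on day 1 for lung implantation CFU. From day 1, 12.5, 25, 50 or 100 mg/kg in 0.5% carboxymethylcellulose by daily oral gavage, 5 days/week. Ethambutol 100 mg/kg as positive control, untreated infected mice as negative, 5 mice per group. Lung homogenates plated on 7H11 selective agar on days 14 and 28.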

[11] = system: Mycobacterium tuberculosis; assay: Antimycobacterial activity against Mycobacterium tuberculosis H37Rv assessed as growth inhibition at 0.0313 times MIC after 7 to 14 days in presence of 0.5 times MIC of rifampin by alamar blue assay based by Bliss synergy model analysis; format: functional
How it was run: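 Checkerboard of 2-fold dilutions, 4.0 to 0.0313 × MIC of each drug combined with rifampin. M. tuberculosis H37Rv at 1 × 10^4 CFU per well in 200 μL. Single-drug, blank and full-growth controls included. alamarBlue read-out, percent inhibition calculated. Bliss independence applied to wells below 1 × MIC; Δfaxy > 0 taken as synergy, < 0 as antagonism.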

[12] = system: Mycobacterium tuberculosis; assay: Antimycobacterial activity against Mycobacterium tuberculosis H37Rv infected in BALB/c mouse model assessed as bacterial growth inhibition in lungs at 100 mg/kg administered daily via oral gavage for 5 days per week measured after 28 days post dosage co-treated with 10 mg/kg of rifampin by Bliss synergy model based analysis; format: functional, organism-based
How it was run: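 Female BALB/c mice, 4-6 weeks old, aerosol-infected with H37Rv, day 1 implantation 3.4-log CFU per lung. Treatment from day 14: 100 mg/kg plus rifampin 10 mg/kg by oral gavage, doses at least 1 h apart, daily 5 days/week. Single-drug arms and untreated infected controls included, four mice per group. Lung CFU counted at day 28 of treatment on 7H11 selective agar.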

[13] = Oral bioavailability in BALB/c mouse at 100 mg/kg administered for 30 to 120 mins followed by Mycobacterium tuberculosis H37Rv addition to compound treated serum incubated for 7 days by alamar blue reagent based serum inhibition titration assay; format: ADME, organism-based; settings: in vivo
How it was run: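 Six-week-old female BALB/c mice (20 g) given one oral dose as suspension in 0.5% CMC in water; isoniazid 10 mg/kg as positive control, vehicle as negative. Serum collected at 30, 60 and 120 min, pooled from three mice per time point, 2-fold serially diluted. 10^4 CFU H37Rv added per well, 7 days at 37 °C. alamarBlue added for 16−18 h, fluorescence read at Ex544/Em590 and plotted against serum titration.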

Molecule `C[C@@H]1[C@H]2C[C@@H](C[C@H]1NC(=O)c1cc3c(F)cc(F)cc3[nH]1)C2(C)C` has an MIC90 [1] of 0.012 µM (≈ 0.00399 µg/mL), an MIC [2] of 23 µM (≈ 7.65 µg/mL) and an IC50 (Vero) of no less than 192 µM. For the same molecule, the remaining at 2 h, 1 µM [3] was 15%, the “inhibition (INH)” value (Cytochrome P450 2C9) was -5.2% and the Tmax [4] was 4 h. It also gave a Cmax [5] of 1710 ng/mL, a Cmax [6] of 3500 ng/g and an AUClast [7] of 51 µg·h/g. The AUMClast [8] was 137 hr.hr.ug/ml, the AUMClast [9] was 433 hr2.ug/g and the Activity [10] was 1.71 log10CFU. For the same molecule, the “growth inhibition (GI)” value [11] was 90.5%, the Activity [12] was “Active” and the Drug uptake [13] was “Active”.
